High-throughput results deposited in PubChem by several laboratories.
The list is not random: actives were taken first. Their share in the collection is about 2.2%.
RBBP9 inhibitor: human RBBP9 hydrolase inhibition. actives 0.2% (n = 220,000). O75884. inhibition, % at 7.94 µM. recombinant RBBP9, FP-Rh probe fluorescence polarization;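 active = inhibition above the campaign mean of all tested compounds plus 3 SD, cut at about 14% in these data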
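Controls: DMSO-treated enzyme wells and wells lacking RBBP9 | Material: RBBP9 protein | Technique: Fluorescence polarization | Replication: Single well per compound, no replicates | Buffer or medium: Tris-NaCl-Pluronic buffer, pH 8.0 | Timing: 30 min compound preincubation, 45 min probe labeling, 25 °C | Read-out basis: Percent inhibition from mP, scaled between DMSO and no-protein wells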
EBV gp42 inh: blocks Epstein-Barr virus glycoprotein 42 binding; Q1HVG2; Fluorescence polarization binding assay, mP read-out; inhibition, % (tested at 21.74 µM); actives 0.42% (n = 220,000); AID 1085; in the data active = inhibition above about 50%
Target sequence (Q1HVG2 whole entry, looked up): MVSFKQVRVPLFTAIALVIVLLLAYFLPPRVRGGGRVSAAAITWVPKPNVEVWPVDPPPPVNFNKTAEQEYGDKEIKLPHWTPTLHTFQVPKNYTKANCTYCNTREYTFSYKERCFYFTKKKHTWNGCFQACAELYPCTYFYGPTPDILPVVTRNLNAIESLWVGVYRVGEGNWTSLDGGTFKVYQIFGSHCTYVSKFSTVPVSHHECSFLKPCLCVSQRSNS
Mcl1-Noxa inh: disrupts binding of human Mcl-1 to Noxa peptide | Q07820 | TR-FRET Mcl-1/Noxa peptide binding, 2 h | inhibition, % at 21.7 µM | actives 1.5% (n = 220,000) | AID 1022;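 active = compounds that cut the protein-peptide binding signal by more than 50% relative to plate controls in a single-dose test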;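 note: His-tagged Mcl-1 with rhodamine Noxa BH3 peptide and terbium anti-His antibody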
Target sequence (Q07820 whole entry, looked up): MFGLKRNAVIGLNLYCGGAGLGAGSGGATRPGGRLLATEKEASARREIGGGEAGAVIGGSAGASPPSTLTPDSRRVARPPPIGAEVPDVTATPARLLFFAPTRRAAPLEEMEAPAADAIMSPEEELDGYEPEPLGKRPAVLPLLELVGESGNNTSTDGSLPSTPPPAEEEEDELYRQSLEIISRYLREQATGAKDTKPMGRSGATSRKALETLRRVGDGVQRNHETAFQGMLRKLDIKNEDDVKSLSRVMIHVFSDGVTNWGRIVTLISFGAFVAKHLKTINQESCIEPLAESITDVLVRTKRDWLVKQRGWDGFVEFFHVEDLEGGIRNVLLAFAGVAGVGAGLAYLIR
MCL1-BIM inh: MCL1-BIM-BH3 interaction inhibition (human) | Q07820 | GST-MCL1 / FITC-Bim-BH3 fluorescence polarization | inhibition, % at 10.9 µM | actives 0.68% (n = 320,000) | AID 2057;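 active = inhibition above the mean inhibition of all tested compounds plus 3 SD, set per campaign, cut at about 40% in these data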;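 note: higher means more loss of mP so more displacement of Bim peptide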
Mcl1-Bid inh: disrupts binding of human Mcl-1 to Bid peptide; inhibition, % at 21.7 µM; actives 0.97% (n = 220,000); TR-FRET Mcl-1/Bid-Dy647 peptide binding, 1536-well; AID 1021;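 active = compounds that cut the binding signal by more than half at the single screening dose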;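 note: His-tagged Mcl-1 with europium anti-His antibody binding Bid BH3 peptide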
Bim-Mcl-1: human Bim-Mcl-1 interaction inhibition; Q07820; Bead-based flow cytometry, Bim peptide-Mcl-1 binding; inhibition, % at 10 µM; actives 0.1% (n = 190,000); AID 1009; in the data active = inhibition above about 40%
Numbers stand for hits.

CCCN(C(=O)C1CC(=O)N(c2ccccc2C(C)CC)C1)C1CCS(=O)(=O)C1 (configuration not stated) was read as MCL1-BIM inh inactive.
Screening CCc1nccn1CCC(=O)NC1CCCc2c1cnn2-c1ccc(F)cc1F (configuration not stated) returned MCL1-BIM inh inactive.
`CCCc1cc(=O)oc2c(C)c(OCC(=O)NC3CCN(Cc4ccccc4)CC3)ccc12` gave MCL1-BIM inh inactive.
For CC(C)c1nnc(NC(=O)CSc2ncn[nH]2)s1 the results were RBBP9 inhibitor inactive, EBV gp42 inh inactive, Mcl1-Noxa inh 53, MCL1-BIM inh inactive, Mcl1-Bid inh inactive and Bim-Mcl-1 inactive.
Screening C=CCn1c(O)c(N=Nc2ccccc2C)c2ccccc21 returned RBBP9 inhibitor inactive, EBV gp42 inh 68.0, Mcl1-Noxa inh inactive, MCL1-BIM inh inactive, Mcl1-Bid inh inactive and Bim-Mcl-1 inactive.
Screening CN(C(=O)COC(=O)CCc1c[nH]c2ccccc12)c1ccccc1 returned MCL1-BIM inh inactive.
For CC(=O)C1=C(C)N(Cc2ccccc2)C(=O)N[C@H]1CCc1ccccc1 the results were RBBP9 inhibitor inactive, EBV gp42 inh inactive, Mcl1-Noxa inh inactive, MCL1-BIM inh inactive, Mcl1-Bid inh inactive and Bim-Mcl-1 inactive.
Cn1c(O)c(N=NC(=O)c2ccccc2O)c2ccccc21 was read as RBBP9 inhibitor inactive, EBV gp42 inh inactive, Mcl1-Noxa inh inactive, MCL1-BIM inh inactive, Mcl1-Bid inh inactive and Bim-Mcl-1 inactive.
Screening Oc1ccccc1-c1cc(-c2ccco2)[nH]n1 returned RBBP9 inhibitor inactive, EBV gp42 inh inactive, Mcl1-Noxa inh inactive, MCL1-BIM inh inactive, Mcl1-Bid inh inactive and Bim-Mcl-1 inactive.
Screening CC(=O)Nc1ccc(-c2csc(NCc3ccccc3)n2)cc1 returned RBBP9 inhibitor inactive, EBV gp42 inh inactive, Mcl1-Noxa inh inactive, MCL1-BIM inh inactive, Mcl1-Bid inh inactive and Bim-Mcl-1 inactive.
`O=[N+]([O-])c1ccc(O)c(/C=N/NC(=S)Nc2ccc(Cl)cc2Cl)c1` gave RBBP9 inhibitor inactive, EBV gp42 inh inactive, Mcl1-Noxa inh inactive, MCL1-BIM inh inactive and Mcl1-Bid inh inactive.
For Cc1cccc(NC(=O)C2CCCN(c3nc(C)cc(C)n3)C2)c1 (configuration not stated) the results were RBBP9 inhibitor inactive, EBV gp42 inh inactive, Mcl1-Noxa inh inactive, MCL1-BIM inh inactive, Mcl1-Bid inh inactive and Bim-Mcl-1 inactive.
For Cc1nc2sc(C(c3cccs3)N3CCOCC3)c(O)n2n1 (configuration not stated) the results were RBBP9 inhibitor inactive, EBV gp42 inh inactive, Mcl1-Noxa inh inactive, MCL1-BIM inh inactive, Mcl1-Bid inh 76 and Bim-Mcl-1 inactive.
For Cc1sccc1/C=N/NC(=O)c1cccc2ccccc12 the results were RBBP9 inhibitor inactive, EBV gp42 inh inactive, Mcl1-Noxa inh 92, MCL1-BIM inh inactive, Mcl1-Bid inh inactive and Bim-Mcl-1 inactive.
For CC(C)c1ccc(CN2CCC(Oc3ccc(C(=O)N4CCCC4)cc3)CC2)cc1 the results were MCL1-BIM inh inactive.
For CCN(CC)Cc1cc(O)c(CN(CC)CC)cc1O the results were RBBP9 inhibitor inactive, EBV gp42 inh inactive, Mcl1-Noxa inh 98, Mcl1-Bid inh inactive and Bim-Mcl-1 inactive.
For Cc1ccc(-c2csc(NC(=O)c3ccno3)n2)cc1 the results were RBBP9 inhibitor inactive, EBV gp42 inh inactive, Mcl1-Noxa inh 56, MCL1-BIM inh inactive, Mcl1-Bid inh inactive and Bim-Mcl-1 inactive.
Oc1ccc(N2CCN(c3ncnc4sc5c(c34)CCC5)CC2)cc1 was read as RBBP9 inhibitor inactive, EBV gp42 inh inactive, Mcl1-Noxa inh 74, MCL1-BIM inh inactive, Mcl1-Bid inh inactive and Bim-Mcl-1 inactive.
CN(Cc1c(O)ccc2c1oc(=O)c1ccccc12)C1CCCCC1 was read as RBBP9 inhibitor inactive, EBV gp42 inh inactive, Mcl1-Noxa inh inactive, MCL1-BIM inh inactive, Mcl1-Bid inh 65 and Bim-Mcl-1 inactive.
Screening O=C(CCCSc1ccccc1)Nc1nc(-c2ccco2)c(-c2ccco2)s1 returned RBBP9 inhibitor inactive, EBV gp42 inh inactive, Mcl1-Noxa inh 52, MCL1-BIM inh inactive, Mcl1-Bid inh inactive and Bim-Mcl-1 inactive.
CC(c1nccs1)N(C)C(=O)CCc1nnc(Cc2c[nH]c3ccccc23)o1 (configuration not stated) was read as RBBP9 inhibitor inactive, EBV gp42 inh inactive, Mcl1-Noxa inh inactive, MCL1-BIM inh inactive, Mcl1-Bid inh inactive and Bim-Mcl-1 inactive.
`CCCCNC(=O)Nc1nnc(-c2ccccc2)o1` gave RBBP9 inhibitor inactive, EBV gp42 inh inactive, Mcl1-Noxa inh inactive, MCL1-BIM inh inactive, Mcl1-Bid inh 59 and Bim-Mcl-1 inactive.
For COc1ccccc1C(=O)NC(CCSC)C(=O)NC1CCCCCC1 (configuration not stated) the results were RBBP9 inhibitor inactive, EBV gp42 inh inactive, Mcl1-Noxa inh inactive, MCL1-BIM inh inactive, Mcl1-Bid inh inactive and Bim-Mcl-1 inactive.
Screening Cc1cccc2c3nc4ccccc4nc3n(C)c12 returned MCL1-BIM inh 40.
Screening OCCN1CCN(c2ncnc3sc4c(c23)CCCC4)CC1 returned MCL1-BIM inh inactive.
For COc1cc(/C=N/Nc2ccccc2[N+](=O)[O-])cc(OC)c1O the results were RBBP9 inhibitor inactive, EBV gp42 inh inactive, Mcl1-Noxa inh 58, MCL1-BIM inh inactive, Mcl1-Bid inh inactive and Bim-Mcl-1 inactive.
`O=C(NN1C(=O)C2C(C1=O)C1C=CC2C12CC2)c1ccc(Cl)cc1` (configuration not stated) gave RBBP9 inhibitor inactive, EBV gp42 inh inactive, Mcl1-Noxa inh inactive, MCL1-BIM inh inactive and Mcl1-Bid inh 99.6.
For Cc1ccccc1CN1[C@@H]2c3ccccc3C[C@@H]2OCCS1(=O)=O the results were MCL1-BIM inh inactive.
`CC(=O)Nc1sc(N/N=C/c2ccc(C)cc2)nc1-c1ccc(C)cc1` gave RBBP9 inhibitor inactive, EBV gp42 inh inactive, Mcl1-Noxa inh inactive, MCL1-BIM inh inactive and Mcl1-Bid inh inactive.
`CCSc1nc2c(c(=O)[nH]1)C(c1ccc(C)cc1)C1=C(CCCC1=O)N2` (configuration not stated) gave RBBP9 inhibitor inactive, EBV gp42 inh inactive, Mcl1-Noxa inh inactive, MCL1-BIM inh inactive, Mcl1-Bid inh inactive and Bim-Mcl-1 inactive.
O=C1Nc2ccccc2/C1=N/N=C/c1ccc(-c2ccc([N+](=O)[O-])cc2)o1 was read as RBBP9 inhibitor inactive, EBV gp42 inh inactive, Mcl1-Noxa inh 80, Mcl1-Bid inh 89 and Bim-Mcl-1 inactive.
For CN(CC(=O)NCc1ccc(F)cc1)CC(=O)Nc1ccc(Cl)c(C(F)(F)F)c1 the results were MCL1-BIM inh inactive.
For Cc1ccc(-n2c(O)c(/C=N/Nc3ccc(S(=O)(=O)N4CCOCC4)cc3[N+](=O)[O-])c3ccccc3c2=O)c(C)c1 the results were RBBP9 inhibitor inactive, EBV gp42 inh inactive, Mcl1-Noxa inh 78, MCL1-BIM inh inactive, Mcl1-Bid inh inactive and Bim-Mcl-1 inactive.
`COC(=O)COc1ccc(C(C2C(=O)CC(C)(C)CC2=O)C2C(=O)CC(C)(C)CC2=O)cc1` gave MCL1-BIM inh inactive.
